Reference: ChEMBL document CHEMBL1151908, “Towards calixarene-based prodrugs: Drug release and antibacterial behaviour of a water-soluble nalidixic acid/calix[4]arene ester adduct” (Bioorg Med Chem Lett, 2009)
Converted amounts (≈) assume the structure as drawn. The source made the active and inactive calls. The rule behind the calls is not given here.

How the values were obtained:
Escherichia coli [1] = assay: Antibacterial activity against Escherichia coli ATCC 25922 after 18 to 24 hrs by CA-SFM and NCCLS-based broth microdilution method; assay type: functional
Summary of the method: (§1)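 MIC determined in liquid phase by broth microdilution in U-bottom 96-well plates. Bacteria were grown in Mueller-Hinton broth or agar, and isolate purity was checked at each test by colony morphology and Gram stain. The final inoculum was 1×10^5 CFU/mL, with a series of drug concentrations added. Plates were incubated 18–24 h at 35 °C, and growth was read by absorbance at 540 nm. MIC is expressed in µmol/L and µg/mL.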

Staphylococcus aureus [2] = assay: Antibacterial activity against Staphylococcus aureus ATCC 25923 after 18 to 24 hrs by CA-SFM and NCCLS-based broth microdilution method; assay type: functional; summary of the method: as §1
Staphylococcus aureus [3] = assay: Antibacterial activity against Staphylococcus aureus ATCC 29213 after 18 to 24 hrs by CA-SFM and NCCLS-based broth microdilution method; assay type: functional; summary of the method: as §1
Enterococcus faecalis [4] = assay: Antibacterial activity against Enterococcus faecalis ATCC 29212 after 18 to 24 hrs by CA-SFM and NCCLS-based broth microdilution method; assay type: functional; summary of the method: as §1
Pseudomonas aeruginosa [5] = assay: Antibacterial activity against Pseudomonas aeruginosa ATCC 27853 after 18 to 24 hrs by CA-SFM and NCCLS-based broth microdilution method; assay type: functional; summary of the method: as §1
Escherichia coli [6] = assay: Antibacterial activity against Escherichia coli ATCC 25922 at < 256 ug/mL after 18 to 24 hrs by CA-SFM and NCCLS-based broth microdilution method; assay type: functional, organism-based
Staphylococcus aureus [7] = assay: Antibacterial activity against Staphylococcus aureus ATCC 25923 at < 256 ug/mL after 18 to 24 hrs by CA-SFM and NCCLS-based broth microdilution method; assay type: functional, organism-based
Staphylococcus aureus [8] = assay: Antibacterial activity against Staphylococcus aureus ATCC 29213 at < 256 ug/mL after 18 to 24 hrs by CA-SFM and NCCLS-based broth microdilution method; assay type: functional, organism-based
Enterococcus faecalis [9] = assay: Antibacterial activity against Enterococcus faecalis ATCC 29212 at < 256 ug/mL after 18 to 24 hrs by CA-SFM and NCCLS-based broth microdilution method; assay type: functional, organism-based
Pseudomonas aeruginosa [10] = assay: Antibacterial activity against Pseudomonas aeruginosa ATCC 27853 at < 256 ug/mL after 18 to 24 hrs by CA-SFM and NCCLS-based broth microdilution method; assay type: functional, organism-based

| MIC (Escherichia coli [1]) [µM] | MIC (Staphylococcus aureus [2]) [µM] | MIC (Staphylococcus aureus [3]) [µM] | MIC (Enterococcus faecalis [4]) [µM] | MIC (Pseudomonas aeruginosa [5]) [µM] | Compound | Activity (Escherichia coli [6]) | Activity (Staphylococcus aureus [7]) | Activity (Staphylococcus aureus [8]) | Activity (Enterococcus faecalis [9]) | Activity (Pseudomonas aeruginosa [10]) |
| --- | --- | --- | --- | --- | --- | --- | --- | --- | --- | --- |
| 25 (≈ 21.7 µg/mL) | 50 (≈ 43.5 µg/mL) | 50 (≈ 43.5 µg/mL) | 100 (≈ 86.9 µg/mL) | 100 (≈ 86.9 µg/mL) | CCn1cc(C(=O)OCCCOc2c3cc(CCN)cc2Cc2cc(CCN)cc(c2O)Cc2cc(CCN)cc(c2O)Cc2cc(CCN)cc(c2O)C3)c(=O)c2ccc(C)nc21 |  |  |  |  |  |
| 110 (≈ 72 µg/mL) | 220 (≈ 144 µg/mL) | 220 (≈ 144 µg/mL) | > 220 | 220 (≈ 144 µg/mL) | NCCc1cc2c(O)c(c1)Cc1cc(CCN)cc(c1O)Cc1cc(CCN)cc(c1OCCCO)Cc1cc(CCN)cc(c1O)C2 |  |  |  |  |  |
|  |  |  |  |  | O=C([O-])C(F)(F)F.[Na+] | inactive | inactive | inactive | inactive | inactive |

| Compound | MIC (Escherichia coli [1]) [µM] | MIC (Staphylococcus aureus [2]) [µM] | MIC (Staphylococcus aureus [3]) [µM] | MIC (Enterococcus faecalis [4]) [µM] | MIC (Pseudomonas aeruginosa [5]) [µM] | Activity (Escherichia coli [6]) | Activity (Staphylococcus aureus [7]) | Activity (Staphylococcus aureus [8]) | Activity (Enterococcus faecalis [9]) | Activity (Pseudomonas aeruginosa [10]) |
| --- | --- | --- | --- | --- | --- | --- | --- | --- | --- | --- |
| CCn1cc(C(=O)O)c(=O)c2ccc(C)nc21 [NALIDIXIC ACID] | 100 (≈ 23.2 µg/mL) | 200 (≈ 46.4 µg/mL) | 200 (≈ 46.4 µg/mL) | 200 (≈ 46.4 µg/mL) | 200 (≈ 46.4 µg/mL) |  |  |  |  |  |
